These results are taken from ChEMBL document CHEMBL1123068, “2-Fluoroformycin and 2-aminoformycin. Synthesis and biological activity” (J Med Chem, 1985).

Each structure is given as a SMILES string.

This assay deals with L1210. Put plainly: Cytotoxic concentration required to reduce rate of L1210 cell proliferation after 48 hr. The format is functional, cell-based. As to conditions: Mus musculus, L1210, 48 h. The essentials:
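L1210 cells grown rapidly in suspension culture were exposed to a range of inhibitor concentrations, some tests with the adenosine deaminase inhibitor pentostatin added. The drop in proliferation rate versus untreated controls was found by cell counts at 24 and 48 h after addition, and IC50 was taken from this.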
With `Nc1nc(F)nc2c([C@@H]3O[C@H](CO)[C@@H](O)[C@H]3O)n[nH]c12`, 12 µM corresponded to half-maximal inhibition (IC50). Regarding `Nc1ncnc2c([C@@H]3O[C@H](CO)[C@@H](O)[C@H]3O)[nH]nc12` [FORMYCIN], the IC50 amounted to 1 µM.

`Nc1nc(F)nc2c([C@@H]3O[C@H](CO)[C@@H](O)[C@H]3O)n[nH]c12.OC[C@H]1O[C@@H](n2cnc3c2NC=NC[C@H]3O)C[C@@H]1O`: the IC50 is 22 µM. The same measure for `Nc1nc(N)c2[nH]nc([C@@H]3O[C@H](CO)[C@@H](O)[C@H]3O)c2n1`: 31 µM. On to `Nc1ncnc2c([C@@H]3O[C@H](CO)[C@@H](O)[C@H]3O)n[nH]c12.OC[C@H]1O[C@@H](n2cnc3c2NC=NC[C@H]3O)C[C@@H]1O`, for which the midpoint of inhibition, the IC50, lay at 0.2 µM.

`Nc1nc(N)c2[nH]nc([C@@H]3O[C@H](CO)[C@@H](O)[C@H]3O)c2n1.OC[C@H]1O[C@@H](n2cnc3c2NC=NC[C@H]3O)C[C@@H]1O` returned an IC50 of 5 µM.

As usually defined, the IC50 is the concentration that gives 50% inhibition.
